In ChEMBL document CHEMBL4706509, “Oligosaccharide-camptothecin conjugates as potential antineoplastic drugs: Design, synthesis and biological evaluation” (Eur J Med Chem, 2020):
Values after ≈ are worked out from the molar mass of the structure shown. Active and inactive are the calls of the source. No cut-off for these calls is given here.

How the values were obtained:
[1] = test system: HepG2; test: Antitumor activity against human HepG2 cells assessed as inhibition of cell growth measured after 48 hrs by MTT assay; format: functional, cell-based; details: HepG2, 48 h
Outline: (§1)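 MTT assay; cells seeded in 96-well plates, exposed 48 h to freshly prepared compound at five concentrations, four replicate wells each; MTT (5 mg/mL) added for 4 h, formazan dissolved in DMSO, absorbance at 490 nm. IC50 by nonlinear regression; mean of three independent experiments.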

[2] = test system: HCT-116; test: Antitumor activity against human HCT-116 cells assessed as inhibition of cell growth measured after 48 hrs by MTT assay; format: functional, cell-based; details: HCT-116, 48 h; outline: as §1
[3] = test system: SW1990; test: Antitumor activity against human SW1990 cells assessed as inhibition of cell growth measured after 48 hrs by MTT assay; format: functional, cell-based; details: SW1990, 48 h; outline: as §1
[4] = test system: HEK293; test: Cytotoxicity against human HEK293 cells assessed as reduction in cell viability measured after 48 hrs by MTT assay; format: cell-based; details: HEK293, 48 h; outline: as §1
[5] = target: T1, DNA topoisomerase 1 (Homo sapiens) (UniProt P11387); test: Inhibition of human recombinant Topoisomerase 1 using supercoiled pBR322 DNA as substrate at 50 uM incubated for 30 mins by ethidium bromide staining based agarose gel electrophoresis
T1 sequence (whole entry): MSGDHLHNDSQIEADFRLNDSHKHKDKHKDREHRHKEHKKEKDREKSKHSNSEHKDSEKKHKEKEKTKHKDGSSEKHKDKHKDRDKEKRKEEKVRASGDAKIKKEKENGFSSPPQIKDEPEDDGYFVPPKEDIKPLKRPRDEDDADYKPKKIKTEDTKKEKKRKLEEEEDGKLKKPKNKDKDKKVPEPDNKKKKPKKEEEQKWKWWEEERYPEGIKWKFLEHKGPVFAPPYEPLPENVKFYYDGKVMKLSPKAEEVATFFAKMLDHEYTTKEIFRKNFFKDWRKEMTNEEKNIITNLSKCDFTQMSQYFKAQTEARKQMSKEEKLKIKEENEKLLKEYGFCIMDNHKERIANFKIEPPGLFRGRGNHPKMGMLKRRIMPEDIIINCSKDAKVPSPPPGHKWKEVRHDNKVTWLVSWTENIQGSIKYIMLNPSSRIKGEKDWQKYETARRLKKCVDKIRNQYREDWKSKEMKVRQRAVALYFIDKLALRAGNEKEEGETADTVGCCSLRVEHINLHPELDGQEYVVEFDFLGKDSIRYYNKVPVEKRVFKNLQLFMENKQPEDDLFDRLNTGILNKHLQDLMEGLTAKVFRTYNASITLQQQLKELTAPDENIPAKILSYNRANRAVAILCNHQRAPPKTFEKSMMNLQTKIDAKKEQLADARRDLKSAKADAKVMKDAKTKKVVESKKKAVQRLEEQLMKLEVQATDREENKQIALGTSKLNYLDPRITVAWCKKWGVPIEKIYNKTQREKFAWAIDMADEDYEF
Outline: (§2)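 Cell-free relaxation assay: 1 U recombinant human Topo I with 0.5 µg supercoiled pBR322 in Topo I buffer (Tris-HCl pH 8.0, KCl, MgCl2, DTT, 0.1% BSA), 37 °C for 30 min. 10-HCPT and irinotecan as positive controls. Supercoiled, relaxed and nicked forms resolved on 0.8% agarose in TAE, 90 V for 2 h, ethidium bromide stained.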

[6] = target: T1, DNA topoisomerase 1 (Homo sapiens); test: Inhibition of human recombinant Topoisomerase 1 using supercoiled pBR322 DNA as substrate at 100 uM incubated for 30 mins by ethidium bromide staining based agarose gel electrophoresis; outline: as §2
[7] = Aqueous solubility of the compound in 0.1 M Na2HPO4 solution at pH 7.4 incubated for 24 hrs by HPLC analysis; format: physicochemical; details: 0.1 M Na2HPO4 solution, pH 7.4
Outline: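 Excess solid shaken in 0.2 mL 0.1 M phosphate buffer, pH 7.4, at 25 °C for 24 h, then filtered. Filtrate (100 µL) diluted to 1.5 mL and analysed by isocratic HPLC (CH3CN:H2O 40/60, 1.0 mL/min, 35 °C column, 254 nm). Concentration read from a calibration curve built from DMSO standards. Values are the mean of triplicate determinations, in mg/mL.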

[8] = Stability of compound in 10% phosphate buffer assessed as proportion of lactone form level at pH 7.4 measured after 48 hrs by HPLC analysis; format: physicochemical; details: read-out: Drug metabolism
Outline: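 1.0 mg dissolved in 50 mL 0.1 M phosphate buffer, pH 7.4, and shaken at 37 °C. […] Lactone versus carboxylate (ring-opened) form quantified by HPLC area normalisation. Mean of triplicate determinations.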

[9] = Toxicity in iv dosed ICR mouse measured for 14 days; format: organism-based; details: in vivo, time 14 day
[10] = Ratio of test compound solubility to camptothecin solubility in 0.1 M Na2HPO4 solution at pH 7.4 incubated for 24 hrs by HPLC analysis; format: physicochemical; details: buffer, pH 7.4, 24 h

Row | Compound | IC50 [1] [µM] | IC50 [2] [µM] | IC50 [3] [µM] | IC50 [4] [µM] | inhibition [5] | inhibition [6] | solubility at 24 h [7] [µg/mL] | remaining at 48 h [8] [%] | LD50 at 336 h [9] [mg/kg] | Ratio [10]
1 | CC[C@@]1(OC(=O)NCCOCCO[C@@H]2O[C@H](COC(C)=O)[C@H](OC(C)=O)[C@H](OC(C)=O)[C@H]2OC(C)=O)C(=O)OCc2c1cc1n(c2=O)Cc2cc3ccccc3nc2-1 | 5.6 | 3.5 | 15.7 | > 100 | Active | Active | 500 (≈ 0.617 mM) | 91 | – | –
2 | CCc1c2c(nc3ccc(OC(=O)N4CCC(N5CCCCC5)CC4)cc13)-c1cc3c(c(=O)n1C2)COC(=O)[C@]3(O)CC [IRINOTECAN] | > 100 | > 100 | > 100 | > 100 | – | Active | – | – | 85.1 | –
3 | CC[C@@]1(OC(=O)NCCOCCO[C@@H]2O[C@H](CO)[C@@H](O)[C@H](OC(N)=O)[C@@H]2O)C(=O)OCc2c1cc1n(c2=O)Cc2cc3ccccc3nc2-1 | 0.9 | 1.2 | 5.2 | 52.1 | Active | Active | 16300 (≈ 23.8 mM) | 92 | – | 2717
